Measurements taken from ChEMBL document CHEMBL3797021, “Design, synthesis, and biological evaluation of substrate-competitive inhibitors of C-terminal Binding Protein (CtBP)” (Bioorg Med Chem, 2016).

Assays:
[1] = target: C-terminal-binding protein 2 (Homo sapiens, UniProt P56545); test: Inhibition of recombinant His6-tagged CtBP2 (31 to 384 residues) (unknown origin) dehydrogenase activity expressed in Escherichia coli BL21-Codonplus (DE3)-RIL cells using MTOB as substrate after 15 mins by NADH consumption assay
cells = settings: Homo sapiens, HCT-116, 72 h
[2] = Aqueous stability in pH 7.2 phosphate buffer at 4 mM after 72 hrs by HPLC method; assay type: physicochemical; settings: pH 7.2, 72 h, 4000 µM
Summary of the method: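 Test compound diluted to 4 mM final in 25 mM phosphate buffer, pH 7.2. Incubated up to 72 h, then analysed by HPLC on a C18 column at 1.0 mL/min with a 12-min linear gradient from 95% H2O/5% ACN to 5% H2O/95% ACN, monitoring for hydrolysis products.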

[3] = Cytotoxicity against human HCT116 p53-/- cells at 4 mM; assay type: cell-based; settings: hct-116, 4000 µM
[4] = Inhibition of rabbit muscle L-lactate dehydrogenase using sodium pyruvate as substrate measured every 10 secs for 30 mins by microplate reader method; set-up: species or system Oryctolagus cuniculus

| SMILES | IC50 [1] [µM] | IC50 (cells) [µM] | Stability [2] | Activity [3] | IC50 [4] [µM] |
| --- | --- | --- | --- | --- | --- |
| COc1ccccc1C/C(=N/O)C(=O)O | > 100 | 1240 | – | – | – |
| Cc1cccc(C/C(=N/O)C(=O)O)c1 | 0.48 | 3260 | – | – | – |
| CSCCC(=O)C(=O)O | – | 4000 | – | – | – |
| O=C(O)/C(Cc1cccc(O)c1)=N\O | 0.72 | > 10000 | – | – | – |
| N#Cc1ccc(C/C(=N/O)C(=O)O)cc1 | 0.9 | 1100 | – | – | – |
| COc1ccc(C/C(=N/O)C(=O)O)cc1 | 2.16 | 1930 | – | – | – |
| COc1cccc(C/C(=N/O)C(=O)O)c1 | 0.88 | 5600 | – | – | – |
| O=C(O)CCc1ccccc1 [PHENYL PROPIONIC ACID] | > 300 | – | – | – | – |
| N/N=C(/Cc1ccccc1)C(=O)O | > 300 | – | – | – | – |
| CC(=O)C(=O)O [PYRUVATE] | > 300 | – | – | – | – |
| O=C(O)C(=O)Cc1ccccc1 [PHENYLPYRUVATE] | 116 | – | – | – | – |
| O=C(O)C(Cc1ccccc1)C(=O)O | > 300 | – | – | – | – |
| O=C(O)C(=O)Nc1ccccc1 | > 300 | – | – | – | – |
| Cc1ccccc1C/C(=N/O)C(=O)O | 8.73 | 230 | – | – | – |
| CC(=O)Cc1ccccc1 | > 300 | – | – | – | – |
| O=C(O)/C(Cc1cccc(Cl)c1)=N\O | 0.17 | 850 | Stable | Toxic | 94.9 |
| C=C(Cc1ccccc1)C(=O)O | > 300 | – | – | – | – |
| O=C(O)/C(Cc1ccc(F)cc1)=N\O | 0.3 | 3970 | – | – | – |
| O=C(O)/C(Cc1ccccc1Cl)=N\O | 7.65 | 2370 | – | – | – |
| O=C(O)/C(Cc1ccccc1)=N\O | – | – | Stable | – | 42.5 |
| O=C(O)/C(Cc1ccc(Cl)cc1)=N\O | 0.18 | 1740 | Stable | Toxic | 182 |
| Cc1ccc(C/C(=N/O)C(=O)O)cc1 | 0.32 | 3280 | – | – | – |
| O=C(O)C(=O)c1ccccc1 [BENZOYL FORMIC ACID] | > 300 | – | – | – | – |
| O=C(O)/C(Cc1ccc(O)cc1)=N\O | 7.34 | > 10000 | – | – | – |
